Measurements from different studies.
NPY1R: Neuropeptide Y receptor type 1 (NPY1R, Homo sapiens, UniProt P25929)
Transmembrane protease serine 6: Transmembrane protease serine 6 (Homo sapiens, UniProt Q8IU80)
AGTR1: Type-1 angiotensin II receptor (AGTR1, Homo sapiens, UniProt P30556)
EGFR: Epidermal growth factor receptor (EGFR, Homo sapiens, UniProt P00533)

CC(C)N1CCC[C@H]1CNC(=O)c1cn(C2CCCC2)c(=O)c2c1c1ccccc1n2C
inhibition (NPY1R; ligand displacement; radioligand; 10 µM): 5%

Clc1ccc2c(C3CCN(CCc4c[nH]c5ccccc45)CC3)c[nH]c2c1
inhibition (Neuronal acetylcholine receptor; alpha4/beta2 (Homo sapiens, UniProt P17787+P43681); ligand displacement; radioligand; 10 µM): 3%

CN1CCN(CCOc2ccc3occc(=O)c3c2)CC1
inhibition (Transmembrane protease serine 6; enzyme activity; inhibitor; fluorescence; 10 µM): 6%

C[C@H](C(=O)N[C@H]1COc2ccccc2[C@@H]1S(C)(=O)=O)c1ccc(F)cc1
inhibition (AGTR1; cell-free assay; 10 µM): -6%

OC[C@@]12C[C@@H]1[C@@H](n1cnc3c(NC(C4CCCC4)C4CCCC4)nc(Cl)cc31)[C@H](O)[C@@H]2O
inhibition (Adenosine receptor A3 (ADORA3, Homo sapiens, UniProt P0DMS8); ligand displacement; radioligand; 10 µM): 35%

CN1CCN(CCCOc2ccc3occc(=O)c3c2)CC1
inhibition (Transmembrane protease serine 6; enzyme activity; inhibitor; fluorescence; 10 µM): 5%

C#Cc1n[nH]c2c(-c3cn(C(C)c4ccccn4)c(=O)[nH]c3=O)cc(F)cc12 (stereo not shown)
inhibition (EGFR; enzyme activity; inhibitor; 1 µM): -3.8%

CC(C)Cn1cnc2c(N)nc3ccccc3c21
inhibition (NPY1R; ligand displacement; radioligand; 10 µM): 13%

COc1cc(Nc2ncc(F)c(Nc3ccc4c(n3)NC(=O)C(C)(C)O4)n2)cc(OC)c1OC
inhibition (Serine/threonine-protein kinase TAO1 (TAOK1, Homo sapiens, UniProt Q7L7X3); binding; 10 µM): 92%

Cn1cc(-c2cccc(N3CCc4c(sc5c4CC(C)(C)C5)C3=O)c2CO)cc(Nc2ccncn2)c1=O
inhibition (Protein kinase C delta type (PRKCD, Homo sapiens, UniProt Q05655); enzyme activity; inhibitor; 1 µM): 1%

CCN(CC)CCCC[C@H](NC(=O)[C@H](CC(C)C)NC(=O)[C@H](C)NC(=O)[C@H](Cc1ccccc1)NC(=O)c1ccc(C(C)(C)C)cc1)C(=O)N[C@@H](CO)C(=O)OC
inhibition (NPY1R; ligand displacement; radioligand; 10 µM): -20%

CN(CCN1CCC(OC(=O)Nc2ccccc2-c2ccccc2)CC1)C(=O)c1ccc(CN2CCC(C(N)=O)CC2)cc1
inhibition (Vasopressin V2 receptor (AVPR2, Homo sapiens, UniProt P30518); ligand displacement; radioligand; 1 µM): -7%

COCc1c(-c2cc3cc(C)cc(OC)c3s2)c2c(N)ncnn2c1CN1CCNC(=O)C1
inhibition (Serine/threonine-protein kinase Nek5 (NEK5, Homo sapiens, UniProt Q6P3R8); cell-free assay; competition with immobilised ligand; 1 µM): 90.1%

C#Cc1n[nH]c2c(-c3cn([C@@H](C)c4ccccc4)c(=O)[nH]c3=O)cc(F)cc12
inhibition (EGFR; enzyme activity; inhibitor; 0.1 µM): 0.9%

COc1ccc(S(=O)(=O)N2CCCCC2)cc1C
inhibition (NPY1R; ligand displacement; radioligand; 10 µM): < 30%

c1ccc(C(NCCNC(c2ccccc2)c2ccccc2)c2ccccc2)cc1
inhibition (AGTR1; cell-free assay; 10 µM): 40%

O=C(Nc1cccnn1)N1CCN([C@@H]2CCOc3cc(C(F)(F)F)ccc32)CC1
inhibition (Beta-secretase 1 (BACE1, Homo sapiens, UniProt P56817); enzyme activity; inhibitor; 20 µM): 3%

Cn1cc(-c2cc(F)cc(N3CCn4c(cc5c4CCCC5)C3=O)c2CO)cc(Nc2ccc(N3CCN(C4COC4)CC3)cn2)c1=O
inhibition (Serine/threonine-protein kinase mTOR (MTOR, Homo sapiens, UniProt P42345); enzyme activity; inhibitor; 0.1 µM): 2%

CC(C)C(CC(=O)NO)N=[N+]=[N-] (stereo not shown)
inhibition (Endoplasmic reticulum aminopeptidase 2 (ERAP2, Homo sapiens, UniProt Q6P179); enzyme activity; inhibitor; fluorescence; 300 µM): 5%
